Results published in PMC9066168 (RSC Advances, 2019).
Converted amounts (≈) assume the structure as drawn. Marks after values point to notes of the source that are not given here.

Tests used:
Format in all cases: cell-based
[1] = test system: Candida albicans (MTCC 227); test: microbe, parasite or virus in culture; conditions: for diameter of the inhibition zone, C. albicans: 0.1 mL of 50 mg mL^-1 in DMSO per 8 mm well, 18-24 h, NA = no activity
[2] = test system: methicillin resistant Staphylococcus aureus (MRSA); test: microbe, parasite or virus in culture; conditions: for diameter of the inhibition zone, MRSA: 0.1 mL of 50 mg mL^-1 in DMSO per 8 mm well, 18-24 h, NA = no activity
[3] = test system: Shigella flexneri (MTCC 1457); test: microbe, parasite or virus in culture
[4] = test system: Staphylococcus epidermidis (MTCC 435); test: Minimum inhibitory concentration, agar dilution method; conditions: MTCC435, 24 h, read-out: Minimum inhibitory concentration, S. epidermidis
[5] = test system: Enterococcus faecalis (MTCC 439); test: microbe, parasite or virus in culture
[6] = test system: Shigella flexneri (MTCC 1457); test: Minimum inhibitory concentration, agar dilution method
Outline: (§1)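 Bacteria were grown from a loopful in broth at 37 °C for 4 h and adjusted to McFarland turbidity, about (1 to 2) × 10^8 CFU per mL. Test compound in DMSO was mixed into Muller Hinton agar over 0.001–2 mg mL−1. Plates were swab-inoculated with 0.1 mL culture and held at 37 °C for 24 h. MIC was the lowest concentration preventing visible growth, with DMSO as control.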

[7] = test system: Staphylococcus epidermidis (MTCC 435); conditions: 0.1 mL of 50 mg mL^-1 in DMSO per 8 mm well, 18-24 h; NA = no activity
[8] = test system: methicillin resistant Staphylococcus aureus (MRSA); test: Minimum inhibitory concentration, agar dilution method; conditions: 24 h, read-out: Minimum inhibitory concentration, MRSA
Outline: as §1

[9] = test system: Enterococcus faecalis (MTCC 439); test: Minimum inhibitory concentration, agar dilution method; conditions: MTCC439, 24 h, read-out: Minimum inhibitory concentration, E. faecalis
[10] = test system: Staphylococcus aureus (MTCC 740); conditions: 0.1 mL of 50 mg mL^-1 in DMSO per 8 mm well, 18-24 h; NA = no activity
[11] = test system: Staphylococcus aureus (MTCC 740); test: Minimum inhibitory concentration, agar dilution method; conditions: MTCC740, 24 h, read-out: Minimum inhibitory concentration, S. Aureus
[12] = test system: human osteosarcoma cell line MG63; test: Antitumor MTT assay
[13] = test system: Candida albicans (MTCC 227); test: Minimum inhibitory concentration, agar dilution method; conditions: Muller Hinton agar, 25 °C, 24 h
[14] = 0.1 mL of 50 mg mL^-1 in DMSO per 8 mm well, 18-24 h, NA = no activity

C[C@@H]1[C@H](O)[C@@H](C)/C=C/C=C/C=C/C=C/C=C/C=C/C=C/[C@H](O[C@@H]2O[C@H](C)[C@@H](O)[C@H](N)[C@@H]2O)C[C@@H]2O[C@](O)(C[C@@H](O)C[C@@H](O)[C@H](O)CC[C@@H](O)C[C@@H](O)CC(=O)O[C@H]1C)C[C@H](O)[C@H]2C(=O)O [Amphotericin B]
diameter of the inhibition zone, C. albicans [1]: 34 ^d mm | zone of inhibition at 50 µg/mL ([1]; Candida albicans, MTCC227, read-out: diameter of the inhibition zone, C. albicans): 34 mm

S=c1[nH]c2ccccc2[nH]1 [BzimSH, benz-imidazoline-2-thione]
diameter of the inhibition zone, C. albicans [1]: 13 mm

CNC(C)C1CCC(N)C(OC2C(N)CC(N)C(OC3OCC(C)(O)C(NC)C3O)C2O)O1 (stereo not drawn) [Gentamicin, reference compound]
diameter of the inhibition zone, MRSA [2]: 33 ^d mm | zone of inhibition at 50 µg/mL ([2]; Staphylococcus aureus, MRSA, read-out: diameter of the inhibition zone, MRSA): 33 mm | diameter of the inhibition zone, S. flexneri [3, 14]: 34.5 ^d mm | zone of inhibition at 50 µg/mL ([3]; Shigella flexneri, MTCC1457, read-out: diameter of the inhibition zone, S. flexneri): 34.5 mm | MIC [4]: 30 µg/mL (≈ 62.8 µM) | diameter of the inhibition zone, E. faecalis [5, 14]: 27 ^d mm | zone of inhibition at 50 µg/mL ([5]; Enterococcus faecalis, MTCC439, read-out: diameter of the inhibition zone, E. faecalis): 27 mm | Minimum inhibitory concentration, S. flexneri ([6]; Muller Hinton agar, 37 °C, 24 h): 5 µg/mL (≈ 10.5 µM) | MIC ([6]; Shigella flexneri, MTCC1457, 24 h, read-out: Minimum inhibitory concentration, S. flexneri, Muller Hinton agar, 37 °C, 24 h): 7 µg/mL (≈ 14.7 µM) | diameter of the inhibition zone, S. epidermidis [7]: 25 ^d mm | MIC [8]: 10 µg/mL (≈ 20.9 µM) | MIC [9]: 30 µg/mL (≈ 62.8 µM) | diameter of the inhibition zone, S. aureus [10]: 26 ^d mm | MIC [11]: 0.5 µg/mL (≈ 1.05 µM)

c1ccc(P(c2ccccc2)c2ccccc2)cc1 [PPh3, triphenylphosphine, reference compound]
IC50 ([12]; Homo sapiens, MG-63, 24 h): > 100 µM

S=c1cccc[nH]1 [PySH, pyridine-2-thione, reference compound]
IC50 ([12]; Homo sapiens, MG-63, 24 h): 29.7 µM

O=c1cc[nH]c(=S)[nH]1 [tucH2, 2-thiouracil, reference compound]
IC50 ([12]; Homo sapiens, MG-63, 24 h): 44.3 µM | diameter of the inhibition zone, S. epidermidis [7]: inactive

[Ag2(purSH2)2(dppm)2](NO3)2·2H2O [Complex 5]
diameter of the inhibition zone, C. albicans [1]: 17 mm | IC50 ([12]; MG63 cells, 24 h exposure, MTT, 570 nm): 7.62 µM | diameter of the inhibition zone, S. epidermidis [7]: 12 mm | diameter of the inhibition zone, S. aureus [10]: 12 mm | Minimum inhibitory concentration, C. albicans [13]: 50 µg/mL

purine-6-thione [purSH2, reference compound]
diameter of the inhibition zone, MRSA [2]: 18 mm | diameter of the inhibition zone, C. albicans [1]: inactive | diameter of the inhibition zone, S. epidermidis [7]: inactive | diameter of the inhibition zone, S. aureus [10]: 13 mm
